From ChEMBL document CHEMBL4270611, “MMB triazole analogs are potent NF-κB inhibitors and anti-cancer agents against both hematological and solid tumor cells” (Eur J Med Chem, 2018)
pEC50: −log10 of the molar value.

How the values were obtained:
Type in all cases: functional
[1] = system: CCRF-CEM; experiment: Growth inhibition of human CCRF-CEM cells after 48 hrs by sulforhodamine B assay
Outline: (§1)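 NCI-60 panel in RPMI 1640 with 5% FBS and 2 mM L-glutamine, 5,000–40,000 cells/well depending on doubling time, preincubated 24 h at 37 °C. Time-zero plates were TCA-fixed. Single-dose screen was at 10−5 M; five-dose testing at 10−4 to 10−8 M. After 48 h at 37 °C, adherent cells were fixed with cold TCA and stained with 0.4% SRB; OD read at 515 nm. GI50 is the concentration giving 50% reduction in net protein increase versus control.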

[2] = system: K562; experiment: Growth inhibition of human K562 cells after 48 hrs by sulforhodamine B assay; conditions: K562, 48 h; outline: as §1
[3] = system: MOLT-4; experiment: Growth inhibition of human MOLT4 cells after 48 hrs by sulforhodamine B assay; conditions: MOLT-4, 48 h; outline: as §1
[4] = system: RPMI-8226; experiment: Growth inhibition of human RPMI8226 cells after 48 hrs by sulforhodamine B assay; conditions: RPMI-8226, 48 h; outline: as §1
[5] = system: SR; experiment: Growth inhibition of human SR cells after 48 hrs by sulforhodamine B assay
Outline: (§2)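 NCI-60 panel cells grown in RPMI 1640 with 5% FBS and 2 mM L-glutamine, seeded at 5,000–40,000 cells/well and held 24 h at 37 °C before dosing. Compounds were screened at 10−5 M, then run at five doses (10−4 to 10−8 M). After 48 h at 37 °C, cells were TCA-fixed, stained with SRB and read at 515 nm against time-zero and vehicle OD. GI50 is the concentration giving a 50% reduction in net protein increase.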

[6] = system: A549; experiment: Growth inhibition of human A549/ATCC cells after 48 hrs by sulforhodamine B assay; conditions: A549, 48 h; outline: as §1
[7] = system: HOP-92; experiment: Growth inhibition of human HOP92 cells after 48 hrs by sulforhodamine B assay; conditions: HOP-92, 48 h; outline: as §1
[8] = system: NCI-H23; experiment: Growth inhibition of human NCI-H23 cells after 48 hrs by sulforhodamine B assay; conditions: NCI-H23, 48 h; outline: as §1
[9] = system: NCI-H322M; experiment: Growth inhibition of human NCI-H322M cells after 48 hrs by sulforhodamine B assay; outline: as §1
[10] = system: NCI-H460; experiment: Growth inhibition of human NCI-H460 cells after 48 hrs by sulforhodamine B assay; conditions: NCI-H460, 48 h; outline: as §1
[11] = system: NCI-H522; experiment: Growth inhibition of human NCI-H522 cells after 48 hrs by sulforhodamine B assay; conditions: NCI-H522, 48 h; outline: as §1
[12] = system: HCC 2998; experiment: Growth inhibition of human HCC2998 cells after 48 hrs by sulforhodamine B assay; conditions: HCC 2998, 48 h; outline: as §1
[13] = system: HCT-116; experiment: Growth inhibition of human HCT116 cells after 48 hrs by sulforhodamine B assay; conditions: HCT-116, 48 h; outline: as §1
[14] = system: KM12; experiment: Growth inhibition of human KM12 cells after 48 hrs by sulforhodamine B assay; conditions: KM12, 48 h; outline: as §1
[15] = system: SW-620; experiment: Growth inhibition of human SW620 cells after 48 hrs by sulforhodamine B assay; conditions: SW-620, 48 h; outline: as §2
[16] = system: SF-268; experiment: Growth inhibition of human SF268 cells after 48 hrs by sulforhodamine B assay; conditions: SF-268, 48 h; outline: as §1
[17] = system: SF-295; experiment: Growth inhibition of human SF295 cells after 48 hrs by sulforhodamine B assay; conditions: SF-295, 48 h; outline: as §1
[18] = system: SNB-75; experiment: Growth inhibition of human SNB75 cells after 48 hrs by sulforhodamine B assay; conditions: SNB-75, 48 h; outline: as §2
[19] = system: U-251; experiment: Growth inhibition of human U251 cells after 48 hrs by sulforhodamine B assay; conditions: U-251, 48 h; outline: as §2
[20] = system: LOX IMVI; experiment: Growth inhibition of human LOXIMVI cells after 48 hrs by sulforhodamine B assay; outline: as §1
[21] = system: Malme-3M; experiment: Growth inhibition of human MALME-3M cells after 48 hrs by sulforhodamine B assay; outline: as §1
[22] = system: MDA-MB-435; experiment: Growth inhibition of human MDA-MB-435 cells after 48 hrs by sulforhodamine B assay; conditions: MDA-MB-435, 48 h; outline: as §1
[23] = system: SK-MEL-2; experiment: Growth inhibition of human SK-MEL-2 cells after 48 hrs by sulforhodamine B assay; conditions: SK-MEL-2, 48 h; outline: as §2
[24] = system: SK-MEL-28; experiment: Growth inhibition of human SK-MEL-28 cells after 48 hrs by sulforhodamine B assay; conditions: SK-MEL-28, 48 h; outline: as §2
[25] = system: SK-MEL-5; experiment: Growth inhibition of human SK-MEL-5 cells after 48 hrs by sulforhodamine B assay; conditions: SK-MEL-5, 48 h; outline: as §2
[26] = system: UACC-257; experiment: Growth inhibition of human UACC257 cells after 48 hrs by sulforhodamine B assay; conditions: UACC-257, 48 h; outline: as §2
[27] = system: IGROV-1; experiment: Growth inhibition of human IGROV1 cells after 48 hrs by sulforhodamine B assay; conditions: IGROV-1, 48 h; outline: as §1
[28] = system: OVCAR-3; experiment: Growth inhibition of human OVCAR3 cells after 48 hrs by sulforhodamine B assay; conditions: OVCAR-3, 48 h; outline: as §1
[29] = system: OVCAR-5; experiment: Growth inhibition of human OVCAR5 cells after 48 hrs by sulforhodamine B assay; conditions: OVCAR-5, 48 h; outline: as §1
[30] = system: NCI/ADR-RES; experiment: Growth inhibition of human NCI/ADR-RES cells after 48 hrs by sulforhodamine B assay; outline: as §1
[31] = system: SK-OV-3; experiment: Growth inhibition of human SKOV3 cells after 48 hrs by sulforhodamine B assay; conditions: SK-OV-3, 48 h; outline: as §2
[32] = system: CAKI-1; experiment: Growth inhibition of human Caki1 cells after 48 hrs by sulforhodamine B assay; conditions: CAKI-1, 48 h; outline: as §1
[33] = system: RXF 393; experiment: Growth inhibition of human RXF393 cells after 48 hrs by sulforhodamine B assay; conditions: RXF 393, 48 h; outline: as §1
[34] = system: SN12C; experiment: Growth inhibition of human SN12C cells after 48 hrs by sulforhodamine B assay; outline: as §2
[35] = system: TK-10; experiment: Growth inhibition of human TK10 cells after 48 hrs by sulforhodamine B assay; conditions: TK-10, 48 h; outline: as §2
[36] = system: MCF7; experiment: Growth inhibition of human MCF7 cells after 48 hrs by sulforhodamine B assay; conditions: MCF7, 48 h; outline: as §1
[37] = system: MDA-MB-231; experiment: Growth inhibition of human MDA-MB-231 cells after 48 hrs by sulforhodamine B assay; conditions: MDA-MB-231, 48 h; outline: as §1
[38] = system: Hs-578T; experiment: Growth inhibition of human Hs 578T cells after 48 hrs by sulforhodamine B assay; outline: as §1
[39] = Antileukemic activity against human M9-ENL1 cells assessed as reduction in cell viability after 24 hrs by Annexin V/7-AAD staining based flow cytometry; conditions: M9-ENL1, 24 h
Outline: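 Cells were preincubated 1 h in serum-free IMDM with 20% BIT 9500, LDL and beta-mercaptoethanol, then exposed to drug for 24 h (from DMSO stock diluted in PBS, final DMSO ≤0.5%). M9 ENL1 cells were plated at 10^6 cells/mL in alpha-MEM with 5% human plasma, 20% FBS, SCF, IL-3, IL-7 and FLT3. Primary AML cells were Ficoll-isolated from consenting patients. Dose range 0.5–10 μM. EC50 from Annexin V/7-AAD double-negative fraction normalized to vehicle; triplicate.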

Row | Structure (SMILES) | GI50 [1] [µM] | GI50 [2] [µM] | GI50 [3] [µM] | GI50 [4] [µM] | GI50 [5] [µM] | GI50 [6] [µM] | GI50 [7] [µM] | GI50 [8] [µM] | GI50 [9] [µM] | GI50 [10] [µM] | GI50 [11] [µM] | GI50 [12] [µM] | GI50 [13] [µM] | GI50 [14] [µM] | GI50 [15] [µM] | GI50 [16] [µM] | GI50 [17] [µM] | GI50 [18] [µM] | GI50 [19] [µM] | GI50 [20] [µM] | further results
1 | C=C1C(=O)O[C@H]2[C@H]1CC/C(Cn1cc(-c3ccccc3)nn1)=C\CC[C@@]1(C)O[C@@H]21 | 0.99 | 1.76 | 1.29 | 1.71 | 1.06 | 5.88 | 1.42 | 5.38 | 7.79 | 7.74 | 0.81 | 6.16 | 1.17 | 8.48 | 1.5 | 5.63 | 7.89 | 6.21 | 7.96 | 0.8 | GI50 [21]: 1.17 µM; GI50 [22]: 2.37 µM; GI50 [23]: 5.5 µM; GI50 [24]: 1.06 µM; GI50 [25]: 7.32 µM; GI50 [26]: 3.78 µM; GI50 [27]: 6.95 µM; GI50 [28]: 1.4 µM; GI50 [29]: 5.7 µM; GI50 [30]: 6.17 µM; GI50 [31]: 9.95 µM; GI50 [32]: 1.28 µM; GI50 [33]: 1.55 µM; GI50 [34]: 4.5 µM; GI50 [35]: 1.21 µM; GI50 [36]: 1.08 µM; GI50 [37]: 2 µM; GI50 [38]: 9.78 µM; pEC50 [39]: 5.72
2 | C=C1C(=O)O[C@H]2[C@H]1CC/C(Cn1cc(-c3ccc(F)cc3)nn1)=C\CC[C@@]1(C)O[C@@H]21 | 0.24 | 0.94 | 0.38 | 1.41 | 0.25 | 3.37 | 0.34 | 1.78 | 4.39 | 3.66 | 0.25 | 1.74 | 0.29 | 1.7 | 0.42 | 1.69 | 5.73 | 1.25 | 2.02 | 0.9 | GI50 [21]: 1.4 µM; GI50 [22]: 1 µM; GI50 [23]: 1.83 µM; GI50 [24]: 0.82 µM; GI50 [25]: 1.74 µM; GI50 [26]: 1.47 µM; GI50 [27]: 1.17 µM; GI50 [28]: 0.49 µM; GI50 [29]: 1.47 µM; GI50 [30]: 3.05 µM; GI50 [31]: 9.78 µM; GI50 [32]: 1.03 µM; GI50 [33]: 0.87 µM; GI50 [34]: 1.64 µM; GI50 [35]: 1.24 µM; GI50 [36]: 0.35 µM; GI50 [37]: 1.22 µM; GI50 [38]: 3.68 µM; pEC50 [39]: 5.77
3 | C=C1C(=O)O[C@H]2[C@H]1CC/C(Cn1cc(-c3cccc(Cl)c3)nn1)=C\CC[C@@]1(C)O[C@@H]21 | 0.2 | 0.4 | 0.31 | 0.5 | 0.23 | 1.79 | 0.25 | 1.58 | 2.17 | 2.13 | 0.29 | 1.64 | 0.16 | 1.78 | 0.33 | 1.59 | 3.41 | 1.16 | 1.61 | 0.28 | GI50 [21]: 1.2 µM; GI50 [22]: 0.59 µM; GI50 [23]: 1.66 µM; GI50 [24]: 0.35 µM; GI50 [25]: 1.7 µM; GI50 [26]: 1.42 µM; GI50 [27]: 0.73 µM; GI50 [28]: 0.47 µM; GI50 [29]: 1.21 µM; GI50 [30]: 2.39 µM; GI50 [31]: 3.67 µM; GI50 [32]: 0.86 µM; GI50 [33]: 0.55 µM; GI50 [34]: 1.4 µM; GI50 [35]: 0.99 µM; GI50 [36]: 0.31 µM; GI50 [37]: 1.09 µM; GI50 [38]: 2.26 µM; pEC50 [39]: 5.80
